Measured values reported in ChEMBL document CHEMBL1123221, “Dihydropyridazinone cardiotonics: the discovery and inotropic activity of 1,3-dihydro-3,3-dimethyl-5-(1,4,5,6-tetrahydro-6-oxo-3-pyridazinyl)-2H -indol-2-one” (J Med Chem, 1986).

Columns and labels:
Canis familiaris [1] = assay: Tested for cardiovascular contractility in anesthetized dogs; format: functional; conditions: Canis lupus familiaris
Outline: (§1)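 Right ventricular contractility measured by strain-gauge arch at 50 g tension; femoral arterial pressure and heart rate also recorded. Increasing log doses given iv at 5-min intervals, with peak responses recorded. ED50 by linear regression (mean ± SEM). Heart rate and MAP are % changes at the inotropic ED50.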

Canis familiaris [2] = assay: Evaluated for percent increase in heart rate in anesthetized dogs; format: functional, Canis lupus familiaris; outline: as §1
Canis familiaris [3] = assay: Evaluated for percent decrease in maximum arterial blood pressure in anesthetized dogs; format: functional, Canis lupus familiaris; outline: as §1
Felis catus [4] = species: Felis catus; assay: Compound was evaluated for inotropic activity in cat papillary muscles at concentration of (10e-5) M; format: functional, Papillary muscle
Outline: (§2)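 Isolated cat papillary muscles under 1.0 g base-line tension, field-stimulated with square-wave pulses (2.0 ms, 12/min, 20% above threshold). Equilibrated 60 min. Each muscle was checked with 10^-6 M isoproterenol for 3 min and rejected if the response was under 120% of control, then washed and stabilized 30 min. Test compound given cumulatively (10^-7–10^-4 M) at 30-min intervals; contractility increase recorded.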

Felis catus [5] = species: Felis catus; assay: Compound was evaluated for inotropic activity in cat papillary muscles at concentration of (10e-6) M; format: functional, Papillary muscle; outline: as §2
Felis catus [6] = species: Felis catus; assay: Compound was evaluated for inotropic activity in cat papillary muscles at concentration of (10e -4)M; format: functional, Muscle tissue; outline: as §2
Canis familiaris [7] = assay: Compound was tested for cardiovascular profile in conscious dogs at dose of 25 ug/kg po
Felis catus [8] = species: Felis catus; assay: Compound was evaluated for inotropic activity in cat papillary muscles at concentration of (10e -5)M; format: functional, Papillary muscle; outline: as §2
Felis catus [9] = species: Felis catus; assay: Compound was evaluated for inotropic activity in cat papillary muscles at concentration of (10e -6)M; format: functional, Papillary muscle; outline: as §2
Canis familiaris [10] = assay: Compound was tested for cardiovascular profile in conscious dogs at dose of 500 ug/kg po; format: functional, Canis lupus familiaris, Heart
Outline: (§3)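 Conscious, chronically instrumented dogs fasted 18 h; drug or lactose placebo given orally in 000 gelatin capsules. Contractility index was LV dP/dt60 (first derivative of left ventricular pressure at 60 mmHg); heart rate and LV systolic pressure also monitored.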

Canis familiaris [11] = assay: Compound was evaluated for percent decrease in maximum arterial blood pressure in anesthetized dogs; format: functional, Canis lupus familiaris, Artery; set-up: scale not given: the % may be the effect or the level left
Outline: as §1, with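 “Mongrel dogs of either sex (7–14 kg), pentobarbital-anesthetized (35 mg/kg iv), ventilated, kept at 37–38 °C. Right” for “Right”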

Canis familiaris [12] = assay: Compound was evaluated for percent increase in heart rate in anesthetized dogs; format: functional, Canis lupus familiaris
Outline: as §1, with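 “Mongrel dogs of either sex (7–14 kg), pentobarbital-anesthetized (35 mg/kg iv), ventilated, kept at 37–38 °C. Right” for “Right”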

Canis familiaris [13] = assay: Compound was tested for cardiovascular profile in conscious dogs at dose of 50 ug/kg po
Canis familiaris [14] = assay: Compound was tested for cardiovascular profile in conscious dogs at dose of 100 ug/kg po
Canis familiaris [15] = assay: Percent increase in contractility by administration of 500 ug/kg in conscious dog model; format: functional, Canis lupus familiaris
Outline: as §3, with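 “monitored. Peak response generally taken 150 min post-dose; mean ± SEM of four experiments.” for “monitored.”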

Canis familiaris [16] = assay: Compound was tested for cardiovascular profile in conscious dogs at dose of 400 ug/kg po
[17] = Oral bioavailability determined in dog; format: ADME, organism-based, Canis lupus familiaris; conditions: in vivo
Half-life in dog = conditions: in vivo
[18] = Half-life measured by the effect on contractility after oral administration of 25 ug/kg in dog; conditions: in vivo, 0.025 mg/kg

In the case of CC1CC(c2ccc3c(c2)C(C)(C)C(=O)N3)=NNC1=O (stereo not drawn), the ED50 (Canis familiaris [1]) is reported as 0.015 mg/kg, the Increase (Canis familiaris [2]) is reported as 13% and the Decrease (Canis familiaris [3]) is reported as 20%.
For CC(=O)Nc1ccc(C2=NNC(=O)CC2C)cc1 (stereo not drawn), the Control (Felis catus [4]) was 183%, the Control (Felis catus [5]) was 167% and the ED50 (Canis familiaris [1]) was 0.002 mg/kg. For the same molecule, the Increase (Canis familiaris [2]) was 11.7%, the Decrease (Canis familiaris [3]) was 16.6% and the “Contractile force (% of control)” value (Felis catus [6]) was 216%. It also gave a Control (Canis familiaris [7]) of 170%.
For O=C1CCC(c2ccc3c(c2)CCC(=O)N3)=NN1, the “Contractility (% of control)” value (Felis catus [8]) was 156%, the Control (Felis catus [9]) was 150% and the ED50 (Canis familiaris [1]) was 0.0033 mg/kg. For the same molecule, the Increase (Canis familiaris [2]) was 18.5%, the Percent of control (Canis familiaris [10]) was 157% and the Decrease (Canis familiaris [3]) was 8.7%. The “Contractile force (% of control)” value (Felis catus [6]) was 154%.
In the case of O=C1CCC(c2ccc3c(c2)CC(=O)N3)=NN1, the “Contractility (% of control)” value (Felis catus [8]) is reported as 147%, the Control (Felis catus [9]) is reported as 116% and the ED50 (Canis familiaris [1]) is reported as 0.024 mg/kg. The Increase (Canis familiaris [2]) was 5.6%, the Percent of control (Canis familiaris [10]) was 164% and the Decrease (Canis familiaris [3]) was 4.3%. The “Contractile force (% of control)” value (Felis catus [6]) was 152%.
With CC(=O)Nc1ccc(C2=NNC(=O)CC2)cc1 the “Contractility (% of control)” value (Felis catus [8]) was 128%, the ED50 (Canis familiaris [1]) was 0.0116 mg/kg and the Increase (Canis familiaris [2]) was 5%. For the same molecule, the Percent of control (Canis familiaris [10]) was 132%, the Decrease (Canis familiaris [3]) was 6% and the “Contractile force (% of control)” value (Felis catus [6]) was 141%.
In the case of CC1(C)Cc2cc(C3=NNC(=O)CC3)ccc2NC1=O, the ED50 (Canis familiaris [1]) is reported as 0.021 mg/kg, the Increase (Canis familiaris [2]) is reported as 8.5% and the Percent of control (Canis familiaris [10]) is reported as 116%. The Decrease (Canis familiaris [3]) was 3%.
Molecule CN1C(=O)C(C)(C)c2cc(C3=NNC(=O)CC3)ccc21 has an ED50 (Canis familiaris [1]) of 0.052 mg/kg, an Increase (Canis familiaris [2]) of 8% and a Decrease (Canis familiaris [3]) of 13%.
In the case of CC1(C)CC(=O)Nc2ccc(C3=NNC(=O)CC3)cc21, the ED50 (Canis familiaris [1]) is reported as 0.086 mg/kg, the Increase (Canis familiaris [2]) is reported as 5.9% and the Percent of control (Canis familiaris [10]) is reported as 133%. For the same molecule, the Decrease (Canis familiaris [3]) was 15%.
For Cc1cc2c(cc1C1=NNC(=O)CC1)C(C)(C)C(=O)N2, the ED50 (Canis familiaris [1]) was 0.04 mg/kg, the Increase (Canis familiaris [2]) was 7.9% and the Decrease (Canis familiaris [3]) was 0.5%.
CCC1(CC)C(=O)Nc2ccc(C3=NNC(=O)CC3)cc21 showed an ED50 (Canis familiaris [1]) of 0.741 mg/kg, an Increase (Canis familiaris [2]) of 8.9% and a Decrease (Canis familiaris [3]) of 7.5%.
With CC1CC(=O)NN=C1c1ccc2c(c1)C(C)(C)C(=O)N2 (stereo not drawn) the Control (Canis familiaris [11]) was 26%, the Control (Canis familiaris [12]) was 16% and the ED50 (Canis familiaris [1]) was 0.0032 mg/kg. It also gave a Control (Canis familiaris [13]) of 150%.
Work on CN1C(=O)CCc2cc(C3=NNC(=O)CC3)ccc21 yielded an ED50 (Canis familiaris [1]) of 0.0124 mg/kg, an Increase (Canis familiaris [2]) of 26% and a Decrease (Canis familiaris [3]) of 21%. It also gave a Control (Canis familiaris [14]) of 134%.
In the case of O=C1CCC(c2ccc(-n3ccnc3)cc2)=NN1 [IMAZODAN], the “Contractility (% of control)” value (Felis catus [8]) is reported as 147%, the ED50 (Canis familiaris [1]) is reported as 0.046 mg/kg and the Increase (Canis familiaris [2]) is reported as 9.5%. The Decrease (Canis familiaris [3]) was 18% and the “Contractile force (% of control)” value (Felis catus [6]) was 173%.
CN1N=C(c2ccc3c(c2)CC(=O)N3)CCC1=O showed an ED50 (Canis familiaris [1]) of 0.271 mg/kg, an Increase (Canis familiaris [2]) of 11% and a Decrease (Canis familiaris [3]) of 7%.
In the case of CCCC1(C)C(=O)Nc2ccc(C3=NNC(=O)CC3)cc21 (stereo not drawn), the ED50 (Canis familiaris [1]) is reported as 0.0198 mg/kg, the Increase (Canis familiaris [2]) is reported as 9.3% and the Decrease (Canis familiaris [3]) is reported as 9.6%.
For CC1C(=O)Nc2ccc(C3=NNC(=O)CC3)cc21 (stereo not drawn), the ED50 (Canis familiaris [1]) was 0.0096 mg/kg, the Increase (Canis familiaris [2]) was 8% and the Decrease (Canis familiaris [3]) was 21.8%. It also gave a Control (Canis familiaris [7]) of 141%.
Cc1cc(C2=NNC(=O)CC2)cc2c1NC(=O)C2(C)C gave an ED50 (Canis familiaris [1]) of 0.0095 mg/kg, an Increase (Canis familiaris [2]) of 8.5% and a Decrease (Canis familiaris [3]) of 17%.
Work on CC1CC(=O)NN=C1c1ccc2c(c1)C(C)(C)C(=O)N2C (stereo not drawn) yielded an ED50 (Canis familiaris [1]) of 0.0044 mg/kg, an Increase (Canis familiaris [2]) of 21.4% and a Decrease (Canis familiaris [3]) of 26%.
For Cc1[nH]c(=O)c(C#N)cc1-c1ccncc1 [MILRINONE], the Control (Felis catus [4]) was 148%, the ED50 (Canis familiaris [1]) was 0.037 mg/kg and the Increase (Canis familiaris [2]) was 9%. It also gave a Percent of control (Canis familiaris [10]) of 162%, a Decrease (Canis familiaris [3]) of 8% and an Increase (Canis familiaris [15]) of 62%. For the same molecule, the “Contractile force (% of control)” value (Felis catus [6]) was 158%.
CCC1C(=O)Nc2ccc(C3=NNC(=O)CC3)cc21 (stereo not drawn) gave an ED50 (Canis familiaris [1]) of 0.071 mg/kg, an Increase (Canis familiaris [2]) of 18% and a Decrease (Canis familiaris [3]) of 12%.
Molecule CCC1(C)C(=O)Nc2ccc(C3=NNC(=O)CC3)cc21 (stereo not drawn) has an ED50 (Canis familiaris [1]) of 0.022 mg/kg, an Increase (Canis familiaris [2]) of 2% and a Decrease (Canis familiaris [3]) of 3.1%. The Control (Canis familiaris [16]) was 149%.
Work on CCC1(C)C(=O)Nc2ccc(C3=NNC(=O)CC3C)cc21 (stereo not drawn) yielded an ED50 (Canis familiaris [1]) of 0.0148 mg/kg, an Increase (Canis familiaris [2]) of 11% and a Decrease (Canis familiaris [3]) of 20%.
For O=C1CCC(c2ccc3c(c2)CCCC(=O)N3)=NN1, the “Contractility (% of control)” value (Felis catus [8]) was 137%, the Control (Felis catus [9]) was 121% and the ED50 (Canis familiaris [1]) was 0.0052 mg/kg. The Increase (Canis familiaris [2]) was 12%, the Percent of control (Canis familiaris [10]) was 131% and the Decrease (Canis familiaris [3]) was 18%. For the same molecule, the “Contractile force (% of control)” value (Felis catus [6]) was 139%.
Work on O=C1CCC(c2ccc3c(c2)CCCN3)=NN1 yielded an ED50 (Canis familiaris [1]) of 0.257 mg/kg, an Increase (Canis familiaris [2]) of 37% and a Decrease (Canis familiaris [3]) of 12%.
In the case of CC1(C)C(=O)Nc2ccc(C3=NNC(=O)CC3)cc21 [INDOLIDAN], the bioavailability [17] is reported as 100%, the “Contractility (% of control)” value (Felis catus [8]) is reported as 164% and the Control (Felis catus [9]) is reported as 134%. For the same molecule, the ED50 (Canis familiaris [1]) was 0.0068 mg/kg, the Increase (Canis familiaris [2]) was 11.8% and the Decrease (Canis familiaris [3]) was 15.2%. For the same molecule, the “Contractile force (% of control)” value (Felis catus [6]) was 169%, the half-life (Half-life in dog) was 14 h and the Control (Canis familiaris [7]) was 151%. The half-life [18] was > 8 h.
